Measurements as given in ChEMBL document CHEMBL1137665, “Antistaphylococcal activity of CG400549, a new experimental FabI inhibitor, compared with that of other agents” (2007).
Values after ≈ are worked out from the molar mass of the structure shown.

How the values were obtained:
Format in all cases: functional
Staphylococcus aureus [1] = test: Antimicrobial activity against vancomycin-resistant Staphylococcus aureus 509 Michigan after 14 passages with CG400549 measured after 10 antibiotic-free subculture by multi-step resistance selection technique
How it was run: (§1)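 Multistep-selected mutants (daily passage at subinhibitory drug levels) then subcultured 10 times daily on antibiotic-free medium; MIC redetermined afterwards and compared with the MIC recorded at the end of selection; clone identity to parent checked by pulsed-field gel electrophoresis.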

Staphylococcus aureus [2] = test: Antimicrobial activity against panton-valentine leukocidin-positive community-acquired methicillin-resistant Staphylococcus aureus 490 after 14 passages by multi-step resistance selection technique
How it was run: (§2)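 Multistep selection: 10 S. aureus strains (8 MRSA incl. two VRSA, two VISA; 2 MSSA) serially passaged daily at subinhibitory concentrations of each antimicrobial; MICs of mutants retested and compared with parent; clone identity versus parent confirmed by pulsed-field gel electrophoresis at study end.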

Staphylococcus aureus [3] = test: Antimicrobial activity against panton-valentine leukocidin-negative community-acquired methicillin-resistant Staphylococcus aureus 481 after 37 passages with Linezolid measured after 10 antibiotic-free subculture by multi-step resistance selection technique
How it was run: (§3)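 Mutants from multistep daily serial passage in subinhibitory drug were then subcultured daily 10 times on antibiotic-free medium. MIC was redetermined after these subcultures to assess stability. Clone identity was checked by pulsed-field gel electrophoresis.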

Staphylococcus aureus [4] = test: Antimicrobial activity against methicillin-susceptible Staphylococcus aureus 543 after 15 passages with Linezolid measured after 10 antibiotic-free subculture by multi-step resistance selection technique; how it was run: as §3
Staphylococcus aureus [5] = test: Antimicrobial activity against methicillin-susceptible Staphylococcus aureus 540 after single-step resistance selection by agar dilution CLSI method
How it was run: (§4)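 Single-step selection on drug-containing agar across 10 strains (2 MSSA, 8 MRSA, including VRSA and VISA). Colonies arising on confluent background growth were retested by CLSI agar dilution MIC. Resistance was defined as an MIC more than 4× the parent MIC.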

Staphylococcus aureus [6] = test: Antimicrobial activity against community-acquired vancomycin-intermediate Staphylococcus aureus 504 by agar dilution CLSI method
How it was run: (§5)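 CLSI agar dilution MIC against S. aureus clinical isolates. Calcium was added to the medium for daptomycin testing. Vancomycin plates were read after a full 24-h incubation.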

Staphylococcus aureus [7] = test: Antimicrobial activity against vancomycin-resistant Staphylococcus aureus 510 Hershey after 18 passages with daptomycin measured after 10 antibiotic-free subculture by multi-step resistance selection technique; how it was run: as §1
Staphylococcus aureus [8] = test: Antimicrobial activity against vancomycin-resistant Staphylococcus aureus 509 Michigan after 28 passages with Linezolid measured after 10 antibiotic-free subculture by multi-step resistance selection technique; how it was run: as §1
Staphylococcus aureus [9] = test: Antimicrobial activity against vancomycin-resistant Staphylococcus aureus 509 Michigan by agar dilution CLSI method
How it was run: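 Agar dilution MIC per CLSI methodology; calcium supplemented for daptomycin testing; vancomycin plates read after a full 24-h incubation.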

Staphylococcus aureus [10] = test: Antimicrobial activity against vancomycin-resistant Staphylococcus aureus 509 Michigan after 20 passages by multi-step resistance selection technique; how it was run: as §2
Staphylococcus aureus [11] = test: Antimicrobial activity against methicillin-susceptible Staphylococcus aureus 540 after 24 passages by multi-step resistance selection technique
How it was run: (§6)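 Multistep selection by daily serial passage of each strain in subinhibitory drug concentrations for the stated number of passages. Mutant MIC was then determined. Identity of mutants and parents was confirmed by pulsed-field gel electrophoresis.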

Staphylococcus aureus [12] = test: Antimicrobial activity against vancomycin-resistant Staphylococcus aureus 510 Hershey after 18 passages by multi-step resistance selection technique; how it was run: as §2
Staphylococcus aureus [13] = test: Antimicrobial activity against vancomycin-intermediate Staphylococcus aureus 555 Hershey after 50 passages by multi-step resistance selection technique; how it was run: as §2
Staphylococcus aureus [14] = test: Antimicrobial activity against methicillin-resistant vancomycin-intermediate Staphylococcus aureus 504 after single-step resistance selection by agar dilution CLSI method; how it was run: as §4
Staphylococcus aureus [15] = test: Antimicrobial activity against panton-valentine leukocidin-negative community-acquired methicillin-resistant Staphylococcus aureus 481 after 16 passages with quinupristin-dalfopristin measured after 10 antibiotic-free subculture by multi-step resistance selection technique; how it was run: as §3
Staphylococcus aureus [16] = test: Antimicrobial activity against vancomycin-intermediate Staphylococcus aureus 504 after 16 passages with quinupristin-dalfopristin measured after 10 times antibiotic-free subculture by multi-step resistance selection technique; how it was run: as §1
Staphylococcus aureus [17] = test: Antimicrobial activity against methicillin-resistant Staphylococcus aureus 525 after 20 passages with daptomycin measured after 10 antibiotic-free subculture by multi-step resistance selection technique; how it was run: as §3
Staphylococcus aureus [18] = test: Antimicrobial activity against methicillin-resistant vancomycin-intermediate Staphylococcus aureus 555 after single-step resistance selection by agar dilution CLSI method; how it was run: as §4
Staphylococcus aureus [19] = test: Antimicrobial activity against panton-valentine leukocidin-positive community-acquired methicillin-resistant Staphylococcus aureus 490 after 17 passages with CG400549 measured after 10 antibiotic-free subculture by multi-step resistance selection technique; how it was run: as §1
Staphylococcus aureus [20] = test: Antimicrobial activity against panton-valentine leukocidin-negative community-acquired methicillin-resistant Staphylococcus aureus 481 after 14 passages with CG400549 measured after 10 antibiotic-free subculture by multi-step resistance selection technique; how it was run: as §3
Staphylococcus aureus [21] = test: Antimicrobial activity against methicillin and vancomycin-resistant Staphylococcus aureus 509 after single-step resistance selection by agar dilution CLSI method; how it was run: as §4
Staphylococcus aureus [22] = test: Antimicrobial activity against methicillin-resistant Staphylococcus aureus 547 after 21 passages with daptomycin measured after 10 antibiotic-free subculture by multi-step resistance selection technique; how it was run: as §3
Staphylococcus aureus [23] = test: Antimicrobial activity against methicillin-susceptible Staphylococcus aureus 543 after 17 passages by multi-step resistance selection technique; how it was run: as §6
Staphylococcus aureus [24] = test: Antimicrobial activity against methicillin-susceptible Staphylococcus aureus 543 after single-step resistance selection by agar dilution CLSI method; how it was run: as §4
Staphylococcus aureus [25] = test: Antimicrobial activity against methicillin-resistant Staphylococcus aureus by agar dilution CLSI method; how it was run: as §5
Staphylococcus aureus [26] = test: Antimicrobial activity against methicillin-resistant Staphylococcus aureus 547 after 21 passages by multi-step resistance selection technique; how it was run: as §6
Staphylococcus aureus [27] = test: Antimicrobial activity against methicillin-resistant Staphylococcus aureus 525 after 20 passages by multi-step resistance selection technique; how it was run: as §6
Staphylococcus aureus [28] = test: Antimicrobial activity against methicillin-resistant Staphylococcus aureus 547 after single-step resistance selection by agar dilution CLSI method; how it was run: as §4
Staphylococcus aureus [29] = test: Antimicrobial activity against vancomycin-intermediate Staphylococcus aureus 504 after 22 passages with Linezolid measured after 10 times antibiotic-free subculture by multi-step resistance selection technique; how it was run: as §1
Staphylococcus aureus [30] = test: Antimicrobial activity against vancomycin-intermediate Staphylococcus aureus 555 Hershey after 14 passages by multi-step resistance selection technique; how it was run: as §2
Staphylococcus aureus [31] = test: Antimicrobial activity against vancomycin-resistant Staphylococcus aureus 510 Hershey after 14 passages by multi-step resistance selection technique; how it was run: as §2
Staphylococcus aureus [32] = test: Antimicrobial activity against vancomycin-intermediate Staphylococcus aureus 504 after 14 passages by multi-step resistance selection technique; how it was run: as §2
Staphylococcus aureus [33] = test: Antimicrobial activity against methicillin-susceptible Staphylococcus aureus 540 after 14 passages by multi-step resistance selection technique; how it was run: as §6
Staphylococcus aureus [34] = test: Antimicrobial activity against panton-valentine leukocidin-positive community-acquired methicillin-resistant Staphylococcus aureus 490 after 17 passages by multi-step resistance selection technique; how it was run: as §2
Staphylococcus aureus [35] = test: Antimicrobial activity against methicillin-resistant Staphylococcus aureus 525 after 14 passages by multi-step resistance selection technique; how it was run: as §6
Staphylococcus aureus [36] = test: Antimicrobial activity against methicillin-resistant Staphylococcus aureus 547 after 14 passages by multi-step resistance selection technique; how it was run: as §6
Staphylococcus aureus [37] = test: Antimicrobial activity against vancomycin-resistant Staphylococcus aureus 509 Michigan after 14 passages by multi-step resistance selection technique; how it was run: as §2

Structure (SMILES)	MIC (Staphylococcus aureus [1]) [µg/mL]	MIC (Staphylococcus aureus [3]) [µg/mL]	MIC (Staphylococcus aureus [4]) [µg/mL]	MIC (Staphylococcus aureus [5]) [µg/mL]	MIC (Staphylococcus aureus [6]) [µg/mL]	MIC (Staphylococcus aureus [7]) [µg/mL]	MIC (Staphylococcus aureus [8]) [µg/mL]	MIC (Staphylococcus aureus [9]) [µg/mL]	MIC (Staphylococcus aureus [14]) [µg/mL]	MIC (Staphylococcus aureus [15]) [µg/mL]	MIC (Staphylococcus aureus [16]) [µg/mL]	MIC (Staphylococcus aureus [17]) [µg/mL]	MIC (Staphylococcus aureus [18]) [µg/mL]	MIC (Staphylococcus aureus [19]) [µg/mL]	MIC (Staphylococcus aureus [20]) [µg/mL]	MIC (Staphylococcus aureus [21]) [µg/mL]	MIC (Staphylococcus aureus [22]) [µg/mL]	MIC (Staphylococcus aureus [24]) [µg/mL]	MIC50 (Staphylococcus aureus [25]) [µg/mL]	MIC90 (Staphylococcus aureus [25]) [µg/mL]	further results
CCCCCCCCCC(=O)N[C@@H](Cc1c[nH]c2ccccc12)C(=O)N[C@H](CC(N)=O)C(=O)N[C@@H](CC(=O)O)C(=O)N[C@@H]1C(=O)NCC(=O)N[C@@H](CCCN)C(=O)N[C@@H](CC(=O)O)C(=O)N[C@H](C)C(=O)N[C@@H](CC(=O)O)C(=O)NCC(=O)N[C@H](CO)C(=O)N[C@@H]([C@H](C)CC(=O)O)C(=O)N[C@@H](CC(=O)c2ccccc2N)C(=O)O[C@@H]1C	1 (≈ 0.617 µM)	1 (≈ 0.617 µM)	2 (≈ 1.23 µM)	0.5 (≈ 0.309 µM)	4 (≈ 2.47 µM)	4 (≈ 2.47 µM)	2 (≈ 1.23 µM)	1 (≈ 0.617 µM)	0.5 (≈ 0.309 µM)	1 (≈ 0.617 µM)	2 (≈ 1.23 µM)	2 (≈ 1.23 µM)	0.5 (≈ 0.309 µM)	1 (≈ 0.617 µM)	1 (≈ 0.617 µM)	0.5 (≈ 0.309 µM)	4 (≈ 2.47 µM)	0.5 (≈ 0.309 µM)	0.5 (≈ 0.309 µM)	0.5 (≈ 0.309 µM)	MIC (Staphylococcus aureus [2]): 8 µg/mL (≈ 4.94 µM); MIC (Staphylococcus aureus [10]): 8 µg/mL (≈ 4.94 µM); MIC (Staphylococcus aureus [11]): 8 µg/mL (≈ 4.94 µM); MIC (Staphylococcus aureus [12]): 8 µg/mL (≈ 4.94 µM); MIC (Staphylococcus aureus [13]): 32 µg/mL (≈ 19.7 µM); MIC (Staphylococcus aureus [23]): 8 µg/mL (≈ 4.94 µM); MIC (Staphylococcus aureus [26]): 8 µg/mL (≈ 4.94 µM); MIC (Staphylococcus aureus [27]): 8 µg/mL (≈ 4.94 µM); MIC (Staphylococcus aureus [28]): 0.5 µg/mL (≈ 0.309 µM); MIC (Staphylococcus aureus [29]): 1 µg/mL (≈ 0.617 µM)
Cc1c(N)cccc1Cn1ccc(OCCc2cccs2)cc1=O [CG-400549]	> 64	0.125 (≈ 0.367 µM)	0.125 (≈ 0.367 µM)	0.125 (≈ 0.367 µM)	0.25 (≈ 0.734 µM)	0.125 (≈ 0.367 µM)	0.5 (≈ 1.47 µM)	1 (≈ 2.94 µM)	0.125 (≈ 0.367 µM)	0.25 (≈ 0.734 µM)	0.5 (≈ 1.47 µM)	0.125 (≈ 0.367 µM)	0.125 (≈ 0.367 µM)	8 (≈ 23.5 µM)	2 (≈ 5.87 µM)	0.125 (≈ 0.367 µM)	0.125 (≈ 0.367 µM)	0.125 (≈ 0.367 µM)	0.25 (≈ 0.734 µM)	0.25 (≈ 0.734 µM)	MIC (Staphylococcus aureus [30]): 2 µg/mL (≈ 5.87 µM); MIC (Staphylococcus aureus [31]): 4 µg/mL (≈ 11.7 µM); MIC (Staphylococcus aureus [32]): 2 µg/mL (≈ 5.87 µM); MIC (Staphylococcus aureus [33]): 16 µg/mL (≈ 47 µM); MIC (Staphylococcus aureus [34]): 8 µg/mL (≈ 23.5 µM); MIC (Staphylococcus aureus [35]): 4 µg/mL (≈ 11.7 µM); MIC (Staphylococcus aureus [36]): 32 µg/mL (≈ 94 µM); MIC (Staphylococcus aureus [37]): > 64 µg/mL; MIC (Staphylococcus aureus [28]): 0.125 µg/mL (≈ 0.367 µM); MIC (Staphylococcus aureus [29]): 0.25 µg/mL (≈ 0.734 µM)
